Assay results collected from several papers.
Target: Serine/threonine-protein kinase LATS2 (LATS2, Homo sapiens, UniProt Q9NRM7)
Residues used in one study (Q9NRM7 1-1088): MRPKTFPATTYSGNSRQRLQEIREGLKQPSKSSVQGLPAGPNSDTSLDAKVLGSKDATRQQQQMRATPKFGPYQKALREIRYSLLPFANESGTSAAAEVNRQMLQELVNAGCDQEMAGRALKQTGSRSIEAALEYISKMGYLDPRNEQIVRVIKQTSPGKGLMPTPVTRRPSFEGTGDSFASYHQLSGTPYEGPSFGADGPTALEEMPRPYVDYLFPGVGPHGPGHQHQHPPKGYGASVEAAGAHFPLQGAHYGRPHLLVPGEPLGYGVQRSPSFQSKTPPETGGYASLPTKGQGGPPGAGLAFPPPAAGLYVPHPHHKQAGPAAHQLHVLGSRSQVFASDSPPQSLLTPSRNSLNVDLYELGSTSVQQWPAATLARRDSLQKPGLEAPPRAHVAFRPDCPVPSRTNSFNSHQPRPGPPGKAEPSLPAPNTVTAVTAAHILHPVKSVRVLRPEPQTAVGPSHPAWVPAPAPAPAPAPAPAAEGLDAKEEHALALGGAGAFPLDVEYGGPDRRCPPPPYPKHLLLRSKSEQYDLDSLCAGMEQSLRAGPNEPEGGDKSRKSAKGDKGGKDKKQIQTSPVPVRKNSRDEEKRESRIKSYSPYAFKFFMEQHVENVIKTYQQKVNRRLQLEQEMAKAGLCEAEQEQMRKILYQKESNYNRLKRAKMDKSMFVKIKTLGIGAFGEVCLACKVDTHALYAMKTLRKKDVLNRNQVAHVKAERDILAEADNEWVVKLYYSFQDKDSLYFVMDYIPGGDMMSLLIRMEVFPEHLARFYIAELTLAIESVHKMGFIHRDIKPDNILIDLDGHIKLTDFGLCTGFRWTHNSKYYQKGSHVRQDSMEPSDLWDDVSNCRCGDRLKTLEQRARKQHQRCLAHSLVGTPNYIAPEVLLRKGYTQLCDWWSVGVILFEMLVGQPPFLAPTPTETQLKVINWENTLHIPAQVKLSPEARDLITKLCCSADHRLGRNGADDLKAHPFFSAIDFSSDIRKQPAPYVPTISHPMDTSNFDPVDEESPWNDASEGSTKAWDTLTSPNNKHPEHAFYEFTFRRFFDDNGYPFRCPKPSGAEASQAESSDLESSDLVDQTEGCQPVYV

SMILES | observed | technique | tested at | remaining binding [%]
CN(CCCC(F)(F)F)c1nccc(-c2cnn3ncccc23)n1 | binding | – | 1 µM | 100
O=C(c1ccc(Nc2ncc(Cl)c(-c3ccc(Cl)s3)n2)cc1)N1CCC(N2CCCC2)CC1 | binding | competition with immobilised ligand | 1 µM | 3.8
CC1CCCN1c1nccc(-c2cnn3ncccc23)n1 (centres unmarked) | binding | – | 1 µM | 100
Nc1ncc2c(n1)-c1c([nH]c3ccc(C#CC4CC4)cc13)CCCC2 | binding | competition with immobilised ligand | 1 µM | 91
FC(F)(F)Oc1cccc(-c2cnc3ccc(-c4ccncc4)nn23)c1 | cell-free assay | competition with immobilised ligand | 5 µM | 38
O=C(c1ccc(Nc2nccc(-c3cc4ccccc4s3)n2)cc1)N1CCC(N2CCCC2)CC1 | binding | competition with immobilised ligand | 1 µM | 72
CCCNc1nc(C#Cc2ccc(Cl)s2)nc2c1ncn2[C@H]1[C@H](O)[C@H](O)[C@]2(C(=O)NC)C[C@H]12 | binding | competition with immobilised ligand | 10 µM | 26
O=C(NCCCN1CCOCC1)c1ccc(Nc2nccc(-c3cc4ccccc4s3)n2)cc1 | binding | competition with immobilised ligand | 1 µM | 100
Cn1nc(C(=O)NCc2ccc(C(=O)O)cc2)cc1-c1ccc2[nH]ccc2c1 | cell-free assay | competition with immobilised ligand | 0.1 µM | 100
COc1cnc(Nc2cccc(S(N)(=O)=O)c2)nc1N1CCN(c2ccccc2)C(=O)C1 | binding | competition with immobilised ligand | 1 µM | 100
O=C1CCc2cc(Nc3cc(OC4CCOCC4)c([N+](=O)[O-])cc3Cl)ccc2N1 | cell-free assay | competition with immobilised ligand | 1 µM | 80
CN(C)c1ncc(F)c(-c2cnn3ncccc23)n1 | binding | – | 1 µM | 72
COc1cc(-c2cn(C3CCc4ccccc4N(CC(F)(F)F)C3=O)nn2)ccc1-n1ccc(C)n1 (centres unmarked) | cell-free assay | competition with immobilised ligand | 1 µM | 69
O=C(Nc1c[nH]nc1C(=O)NC1CCNCC1)c1cc(F)cc(F)c1 | binding | competition with immobilised ligand | 1 µM | 94
Cc1nc(C2CCN(C(=O)c3ccc(OC(F)(F)F)cc3N)CC2)c2ncc(N3CCN(C)CC3)cc2n1 | cell-free assay | competition with immobilised ligand | 1 µM | 100
F[C@@H]1CCN(c2nccc(-c3cnn4ncccc34)n2)C1 | binding | – | 1 µM | 100
C[C@@]1(Cc2ccc(C#N)cc2)C(=O)N(c2cc(Cl)cc(Cl)c2)c2ncc(C(=O)NC3(c4nc(C5CCC5)no4)CC3)n21 | cell-free assay | competition with immobilised ligand | 1 µM | 92
CN(c1nccc(-c2cnn3ncccc23)n1)C1CC1 | binding | – | 1 µM | 100
CN(C)CC#Cc1ccc(OCCCc2sc(N3CCc4cccc(C(=O)Nc5nc6ccccc6s5)c4C3)nc2C(=O)O)c(F)c1 | cell-free assay | competition with immobilised ligand | 1 µM | 95
C[C@H]1CCN(c2nccc(-c3cnn4ncccc34)n2)C1 | binding | – | 1 µM | 83
